Source: PubChem BioAssay (several laboratories)
Shown are actives, neighbours in structure and some others; about 2.2% of the full set was active somewhere.
RBBP9 inh – human RBBP9 inhibitors, primary screen, biochemical, fluorescence polarization, FP-Rh probe, HTS. Serine hydrolase RBBP9 (Homo sapiens), O75884. AID 1515, 2009. recombinant RBBP9. inhibition, % at 7.94 µM. 0.2% of 220,000 active;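 active = inhibition above the campaign mean of all tested compounds plus 3 SD, cut at about 14% in these data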
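Assay system: recombinant human RBBP9; Reagent: Serine-hydrolase probe FP-Rh, 375 nM pre-mixing; Doses: 7.94 µM single dose, 0.794% DMSO; Incubation: 30 min then 45 min, 25 °C; Detection: fluorescence polarization (mP), excitation 525 nm, emission 598 nm; Evaluation: percent inhibition from mP, scaled between DMSO and no-protein wells.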
Insulin prom up – insulin promoter activators in MIN6 cells, imaging, high-content screening, mouse beta cells; MIN6 insulin promoter-GFP reporter; active compounds read high; z-score at 5 µM; 0.3% of 190,000 active; AID 1625, 2009;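 active = z-score above 3 at 5 µM with at least 500 cells counted in the well; inconclusive = wells under 500 cells, flagged as cytotoxic or low count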
MDM2 E3 inh – MDM2-luciferase reporter signal enhancers, primary screen, MDM2 E3 ligase inhibitor project, cell-based, luminescence, 1536-well; E3 ubiquitin-protein ligase Mdm2 (Homo sapiens), Q00987; cell-based MDM2 ubiquitination luciferase reporter, 2 h; 0 = plate control, 100 = twice control, blank-subtracted; signal enhancement, % at 5 µM; 0.11% of 210,000 active; AID 1230, 2008;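 active = signal enhancement of 30% or more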;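 note: luminescence tracks abundance of the self-degrading MDM2-luciferase fusion protein; higher signal means inhibition of MDM2 E3 ligase activity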
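Test system: stable mammalian line carrying autodegrading MDM2–luciferase fusion reporter; quantity: 2000 cells in each well; times: 4 h cell settling then 2 h compound exposure, 37 °C; detection: luminescence with SteadyLite reagent, 15 min at room temperature; evaluation: percent signal gain over controls, blank-subtracted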
Hsp70 activator – Hsp70 transcriptional activators, primary screen, cell-based, HeLa, Hsp70 promoter luciferase, luminescence, 10 µM | activation, % at 10 µM | 0.04% of 200,000 active | HeLa Hsp70 promoter luciferase reporter; scaled: vehicle 0, proteasome-inhibitor control 100%;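 active = activation above the mean across all tested compounds plus 3 SD, cutoff set per campaign, cut at about 5.5% in these data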
INS promoter inh – inhibitors of insulin promoter-driven GFP, primary screen, imaging, TRM-6 cells, eGFP reporter, cell count. reporter expression induced with tamoxifen. inhibition, % at 2 µM. 0.9% of 130,000 active;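 active = inhibition above the mean plus 3 SD, with well images judged a real hit on visual review, cut at about 60% in these data, passing the limit was not always enough; inconclusive = inhibition over the cutoff but images rejected on review; inactive = inhibition not above the cutoff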
Wee1 stabilizer – Wee1 degradation inhibitors, primary screen, cell-based, HeLa, Wee1K328M-luciferase, luminescence | Wee1-like protein kinase (Homo sapiens), P30291 | reporter increase, % at 5 µM | 1.2% of 220,000 active | AID 1321, 2008 | HeLa Luc-Wee1K328M stability; 100% = proteasome inhibitor MG132 effect;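 active = activation above the mean of all tested compounds plus 3 SD, set per screening run, cut at about 8.8% in these data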;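 note: cells exposed to compound for 20 h before luminescence read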
Target sequence (P30291 whole entry K328M): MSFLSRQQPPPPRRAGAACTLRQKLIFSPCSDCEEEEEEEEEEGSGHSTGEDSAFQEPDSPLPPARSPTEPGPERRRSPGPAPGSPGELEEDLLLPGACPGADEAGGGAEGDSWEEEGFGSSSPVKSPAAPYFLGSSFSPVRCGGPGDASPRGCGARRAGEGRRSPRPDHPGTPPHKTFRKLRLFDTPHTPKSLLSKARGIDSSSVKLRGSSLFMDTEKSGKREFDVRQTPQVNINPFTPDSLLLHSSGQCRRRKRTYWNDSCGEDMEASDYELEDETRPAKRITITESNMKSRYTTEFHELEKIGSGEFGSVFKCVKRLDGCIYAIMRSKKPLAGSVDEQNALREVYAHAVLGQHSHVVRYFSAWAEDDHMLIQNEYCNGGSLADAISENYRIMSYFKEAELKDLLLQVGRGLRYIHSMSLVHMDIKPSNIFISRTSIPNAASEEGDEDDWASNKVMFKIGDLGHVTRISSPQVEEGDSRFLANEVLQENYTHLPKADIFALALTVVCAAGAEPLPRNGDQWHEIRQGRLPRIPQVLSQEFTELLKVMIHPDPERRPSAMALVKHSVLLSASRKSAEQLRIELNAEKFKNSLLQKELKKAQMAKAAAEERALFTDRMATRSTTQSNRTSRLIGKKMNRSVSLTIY
Numbers stand for hits; 0 = inactive; ? = inconclusive; - = no result given.

SMILES	RBBP9 inh	Insulin prom up	MDM2 E3 inh	Hsp70 activator	INS promoter inh	Wee1 stabilizer
C=C(Cl)COc1ccc2c(CCCC)cc(=O)oc2c1	0	0	0	0	0	9.3
CCOC(=O)C1CCCN(c2c(N3CCN(c4ccccn4)CC3)c(=O)c2=O)C1 (stereo not given)	0	0	0	0	86	0
O=C(CCCn1cnc([N+](=O)[O-])n1)Nc1ccc(Cl)cc1Cl	0	0	-	0	0	0
CC(C)c1ccccc1NC(=O)COC(=O)c1c2c(nc3ccccc13)CCN(Cc1ccccc1)C2	0	0	0	0	0	9.5
CN(C)c1cc(C(F)(F)F)nc(-c2ccccn2)n1	0	0	31	0	0	0
O=c1cc(NCCc2ccccc2)c2ccccc2o1	0	0	0	0	0	9.0
COCc1nnc(NS(=O)(=O)c2ccc(NC(C)=O)cc2)s1	0	0	0	0	0	9.9
CCC(C)N(CC(=O)Nc1cccc(C)c1C)C(=O)CCl (stereo not given)	0	0	0	0	100	0
O=C(C1CCCO1)N1CCN(C(=S)Nc2ccc(F)cc2)CC1 (stereo not given)	0	0	0	0	0	0
Cc1csc2c(C#N)c(=O)c3c(n12)CCC3	0	0	0	0	-	0
C=CCn1c(SCC(=O)c2c(N)n(C)c(=O)n(C)c2=O)nnc1-c1ccccc1F	0	0	0	0	-	0
Cc1nc2ccccc2c(=O)n1N(c1ccccc1)c1ccccc1	0	0	0	0	-	0
CC1CC(=O)c2c(cc3c(-c4c(O)cc(O)c5c(O)c6c(cc45)OC(C)CC6=O)c(O)cc(O)c3c2O)O1 (stereo not given)	25.6	0	0	0	-	0
Cc1ccc(N(C(=O)c2csnn2)C(C(=O)NC(C)(C)C)c2cccs2)cc1 (stereo not given)	0	0	0	0	0	0
COc1cc(NC(=S)NCCN2CCOCC2)cc(OC)c1	0	0	0	0	64	0
CC(=O)C1=C(O)C(=O)N(c2nccs2)C1c1ccc(F)cc1 (stereo not given)	0	0	0	0	0	0
COc1ccc(NC(C)=O)cc1C	0	0	0	0	71	0
Nc1c2c(nc3ccc(Br)cc13)N(c1ccccc1)CC2	0	-	0	0	0	0
COc1ccc(N2CCN(c3oc(COc4ccccc4Cl)nc3C#N)CC2)cc1	0	0	0	0	-	9.6
COC(=O)C1C(=O)C2=C(CC1C)Nc1ccccc1NC2c1cccs1 (stereo not given)	0	0	0	0	0	0
Cc1cccc(-c2nnc(-c3ccccc3)o2)c1	0	0	0	0	0	0
CC(Nc1cccc(F)c1)C(=O)Nc1ccc(S(N)(=O)=O)cc1 (stereo not given)	0	0	0	0	-	0
COc1ccc(Nc2ncnc3c2oc2ccccc23)cc1	0	-	0	0	0	10
Nc1ccccc1-c1nc2ccccc2s1	0	0	0	0	-	0
CCOCCCNCC(=O)NCC1CCCCC1	0	0	0	0	-	0
SMILES	RBBP9 inh	Insulin prom up	MDM2 E3 inh	Hsp70 activator	INS promoter inh	Wee1 stabilizer
C/C(N)=C(/C#N)C(=O)COC(=O)COc1ccc(Cl)cc1C	0	-	0	0	-	0
c1ccc(-n2ncc3c2ncn2cnnc32)cc1	0	0	0	0	0	0
O=S(=O)(c1ccc(F)cc1)N1CCCN(c2nccc(C(F)(F)F)n2)CC1	0	0	0	-	-	9.5
CCCCSc1ncc(C(=O)OCC)c(N)n1	0	-	0	0	80	0
COC(=O)c1[nH]c2cccc(Cl)c2c1NC(=O)CN(C)C1CCCCC1	0	3.5	0	0	0	0
COc1ccc(-c2ccc(-c3nc4c(c(=O)[nH]c(=O)n4Cc4ccccc4)n3C)o2)c([N+](=O)[O-])c1	0	0	0	0	0	0
Cc1noc(C)c1S(=O)(=O)N1CCC(C(=O)N2CCN(C3CCCC3)CC2)CC1	0	3.05	0	0	-	0
CCOc1ccc2nc(NC(=O)CN3CCC(n4nnc5cc(C(F)(F)F)ccc54)CC3)sc2c1	0	0	0	0	77	0
Fc1ccccc1N1CCN(c2nc(-c3cccs3)nc3ccccc23)CC1	0	0	0	0	0	0
CCN1C(=O)CSc2ccc(C(=O)NCc3ccccc3OC)cc21	0	3.1	0	0	0	0
CCc1nc2oc3cc(OC)ccc3c(=O)c2c(=O)n1Cc1ccccc1	0	0	0	0	67	0
COc1ccc(OCc2nc(C#N)c(N3CCN(c4ccc(OC)cc4)CC3)o2)cc1	0	0	0	0	-	0
Cc1noc(C)c1COc1ccc(CC(=O)NCc2ccccc2)cc1	0	0	0	0	-	9.3
C=CCn1c(SCN2C(=O)c3ccccc3C2=O)nc2ccc(Cl)cc2c1=O	0	0	0	0	0	0
Cc1cc(C)nc(SCSc2nc(C)cc(C)n2)n1	0	4.5	0	0	-	0
COc1ccc(-c2ccnc3nc(N4CCOCC4)nn23)cc1	0	-	0	0	0	0
O=C(NCc1ccncc1)c1nc(-c2ccc(C(F)(F)F)cc2)no1	0	0	0	0	-	0
Cc1cc(C)cc(NC(=O)c2cc(C)n(Cc3cccs3)c2C)c1	0	0	0	-	-	0
Cc1ccc(-c2nc3cc(NC(=O)C(C)C)ccc3o2)cc1	0	0	0	0	0	25
COc1ccc(C(=O)NC(=S)Nc2cccc(Cl)c2N2CCOCC2)cc1[N+](=O)[O-]	0	0	0	0	-	0
CCN1C(=O)/C(=C/c2ccc(N3CCCC3)cc2)NC1=S	0	16	0	0	0	0
O=C1OC(N2CCN(C(=O)c3ccco3)CC2)c2ccccc21 (stereo not given)	0	0	0	0	0	0
CCCCCCCCCOC(=O)C(CC(=O)O)N1CCOCC1 (stereo not given)	0	-	0	0	67.9	0
c1ccc(Oc2ccc(-c3ccnc4nc(N5CCOCC5)nn34)cc2)cc1	0	0	0	0	0	9.3
CCCCc1ccc(NC=C2C(=O)OC3(CCCCC3)OC2=O)cc1	0	0	0	0	0	0
O=C(CSC1=NNC(c2ccccn2)S1)Nc1ccc(C(F)(F)F)cc1 (stereo not given)	0	0	37	-	-	0
Cc1ccc(-c2csc(C(C#N)=C3CCCC3)n2)cc1	0	0	0	0	75	0
Cc1cc(C(=O)Nc2cnc3ccccc3c2)ccc1[N+](=O)[O-]	0	0	0	0	0	9.1
O=C(NC(=O)c1ccccc1Cl)Nc1ccc(-c2cnco2)cc1	0	0	0	-	-	10.0
c1ccc2sc(-c3ccc4c(c3)OCO4)nc2c1	0	0	0	0	0	14
